High-throughput results as filed in PubChem.
This is a sample that favours compounds with a hit; in the whole collection about 3.9% have one here.
CHOP UPR activ: apoptotic UPR (CHOP) activation; activation, % at 10 µM; CHO-CHOP luciferase reporter, luminescence; percent of tunicamycin response over DMSO baseline; hit rate 0.34% among 330,000;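 active = at 10 µM dose, activation of 40% or more, normalized to positive control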
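Evaluation: % reporter activation, DMSO baseline versus tunicamycin full activation; System: CHO-CHOP luciferase reporter cell line; Input: 500 cells/well; Incubation: 6 h compound treatment, 37 °C; Measured by: Steady-Glo luciferase luminescence; Dosing: one dose, 10 µM in 0.5% DMSO; Buffer or medium: F12 medium, 10% FBS; Benchmarks: positive tunicamycin 10 µg/mL, negative DMSO alone.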
Gli-Sufu block: Gli-Sufu pathway antagonism | hit rate 0.74% among 340,000 | Sufu-KO-LIGHT fibroblasts, Gli luciferase reporter luminescence | inhibition, % at 5 µM;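 active = inhibition above about 55%, limit read from the data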
CHOP inhibitor: inhibitors of CHOP induction in ER stress response. CHO-K1 CHOP-promoter luciferase, tunicamycin-induced, 15-18 h. inhibition, % at 10 µM. hit rate 3.8% among 220,000. AID 2732;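 active = compounds that reduced the stress-induced luciferase reporter signal by more than about 70% of percent inhibition, limit read from the data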
697 NFkB inh: inhibitors of the PMA/ionomycin-induced NF-kB reporter in 697 B cells; AID 435022; inhibition, % at 4 µM; 697 B-cell NF-kB luciferase reporter, 16 h; hit rate 0.33% among 330,000; in the data active = inhibition above about 35%
UPR XBP1 act: adaptive UPR (XBP1) activation; hit rate 0.33% among 330,000; CHO-XBP1 luciferase reporter, IRE1-XBP1 UPR activation, luminescence; percent of tunicamycin response, DMSO as zero; activation, % at 20 µM;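 active = versus positive control, 20 µM dose yields 30% or more activation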
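Signal: luciferase luminescence; Assay system: CHO-XBP1 luciferase reporter cells; Amount: one thousand reporter cells per well; Dosing: 20 µM single concentration, DMSO 1%; Benchmarks: high control tunicamycin 10 µg/mL final, low control DMSO vehicle only; Schedule: 6 h compound exposure at 37 °C, 5% CO2; Evaluation: percent activation relative to tunicamycin reference.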
Jurkat NFkB inh: lowers PMA/ionomycin-induced NF-kB signal in Jurkat cells; PMA/ionomycin-induced NF-kB luciferase reporter, luminescence; inhibition, % at 4 µM; hit rate 0.53% among 330,000; AID 435003; in the data active = inhibition above about 50%
697 NFkB conf: lowers PMA/ionomycin-induced NF-kB signal in 697 B cells. shares compounds with 697 NFkB inh. 697 B-cell NF-kB luciferase, 16 h. inhibition, % at 4 µM. hit rate 35% among 2,000; in the data active = inhibition mostly above about 28%, no sharp cut-off; inactive = mostly below about 22%
A number is an active result; 0 = inactive; - = no result shown.

SMILES | CHOP UPR activ | Gli-Sufu block | CHOP inhibitor | 697 NFkB inh | UPR XBP1 act | Jurkat NFkB inh | 697 NFkB conf
CCN(C(=O)COC(=O)C(c1ccccc1)c1ccccc1)c1c(N)n(Cc2ccccc2)c(=O)[nH]c1=O | - | 0 | - | - | - | - | -
CC(=O)Nc1ccc(N(CC(=O)NC2CCCCC2)C(=O)Cn2nnc(-c3ccccc3)n2)cc1 | 0 | 0 | - | 0 | 0 | 0 | -
O=C1CCCC(O)=C1Sc1cc(Cl)c(Cl)cc1Cl | 0 | 0 | - | 0 | 0 | 0 | -
COc1ccc(NC(=O)COc2ccc(N(C)S(=O)(=O)c3ccc(Cl)cc3)cc2)cc1OC | 0 | 0 | - | 0 | 0 | 0 | -
Cc1ccccc1OCCC(=O)OCC(=O)Nc1ccc2[nH]c(=O)[nH]c2c1 | 0 | 0 | - | 0 | 0 | 0 | -
O=C(O)CCSc1nc2ccccc2s1 | 0 | 0 | 0 | 40 | 0 | 0 | 35
Cc1ccc(Nc2nc(=O)c3cccnc3s2)c(Br)c1 | 0 | 0 | 0 | 0 | 0 | 0 | 0
Nc1nccnc1C(=O)OCC(=O)NCCc1ccc(Cl)cc1 | 0 | 0 | - | 0 | 0 | 0 | -
N#CC(=C(c1ccccc1)c1ccccc1)c1ccccc1 | - | 0 | - | - | - | - | -
CCOc1ccc(OCCC(=O)N(CCC(C)C)c2c(N)n(Cc3ccccc3)c(=O)[nH]c2=O)cc1 | 0 | 0 | - | 0 | 0 | 0 | -
O=C(Cc1ccccc1F)Nc1ccc(S(=O)(=O)Nc2ncccn2)cc1 | 0 | 0 | - | 0 | 0 | 0 | -
O=C1c2ccccc2-c2nnc(-c3ccc(F)cc3)cc21 | 0 | 0 | 0 | 0 | 0 | 0 | -
COc1ccc(CNC(=O)C2CCN(c3cc(C(=O)Nc4cccc(OC)c4)ccn3)CC2)cc1 | 0 | 0 | - | 0 | 0 | 0 | -
CC(=O)/C(C#N)=C1\NC(=O)C(Cc2ccc(C)c(C)c2)S1 (stereo not drawn) | 0 | 0 | 0 | 0 | 0 | 0 | 0
CCC(=O)n1nc(-c2ccccc2)nc1N | 0 | 0 | 0 | 0 | 0 | 0 | -
Cc1c(Br)c(C(F)(F)F)nn1CC(=O)NCCCn1ccnc1 | 0 | 0 | 0 | 0 | 0 | 0 | -
CCC(C)C(N)C1=NC(C(=O)N[C@@H](CC(C)C)C(=O)N[C@H](CCC(=O)[O-])C(=O)N[C@H](C(=O)N[C@H]2CCCCNC(=O)[C@H](CC(N)=O)NC(=O)[C@@H](CC(=O)[O-])NC(=O)[C@H](Cc3cnc[nH]3)NC(=O)[C@@H](Cc3ccccc3)NC(=O)[C@H]([C@@H](C)CC)NC(=O)[C@@H](CCCN)NC2=O)[C@@H](C)CC)CS1.[Zn+2] (stereo partly drawn) | - | 0 | - | - | - | - | -
Cc1cc(S(=O)(=O)NCCCN2CCOCC2)ccc1Br | 0 | 0 | - | 0 | 0 | 0 | -
CCOc1ccc(C(F)(F)F)cc1NC(=O)c1ccc(OC)c([N+](=O)[O-])c1 | 0 | 0 | 0 | 40 | 0 | 0 | 0
CC(C)(C)C(=O)Nc1sc(-c2ccccc2)cc1C(=O)O | 0 | 0 | 0 | 0 | 0 | 0 | 0
C(=C\c1ccc2ccccc2n1)/c1ccccc1 | 0 | 0 | 71 | 0 | 0 | 0 | 0
Cc1cc(C)c(C(=O)CN2C(=O)NC3(CCC(C)CC3)C2=O)cc1C (stereo not drawn) | 0 | 0 | 0 | 0 | 0 | 0 | -
CCOc1ccc(C(=O)NC(=S)Nc2ccc(NC(=O)CC)cc2)cc1[N+](=O)[O-] | 0 | 0 | 0 | 0 | 0 | 0 | -
O=C(N/N=C(\CC(=O)c1cccs1)C(F)(F)F)c1ccncc1 | 0 | 0 | 0 | 0 | 0 | 0 | 0
COC(=O)c1c(-c2ccc(N(C)C)cc2)sc2ccc(OC)cc12 | 0 | 0 | - | 53 | 0 | 0 | 62
SMILES | CHOP UPR activ | Gli-Sufu block | CHOP inhibitor | 697 NFkB inh | UPR XBP1 act | Jurkat NFkB inh | 697 NFkB conf
COC(=O)c1cccc(C(=O)N2CCCC(C(=O)c3cc(F)ccc3F)C2)c1 (stereo not drawn) | 0 | 0 | 0 | 39 | 0 | 0 | 0
CCCc1ccc(-c2cc(C(=O)N3CCN(c4ccccn4)CC3)c3ccccc3n2)cc1 | 0 | 0 | - | 0 | 0 | 0 | 0
CCN(C(=O)CN1C(=O)NC(c2ccccc2)(c2ccc(C)c(C)c2)C1=O)C1CCCCC1 (stereo not drawn) | 0 | 0 | - | 44 | 0 | 0 | 27
N#CCCCC1(CCCC#N)OCCO1 | - | 0 | - | - | - | - | -
O=[N+]([O-])c1cc(-c2cnc3ccccc3n2)ccc1Oc1ccc(Cl)cc1 | 0 | 0 | 0 | 0 | 0 | 0 | -
CC(=O)c1cc(F)ccc1OCC(=O)N1CCN(c2ccc(F)cc2)CC1 | 0 | 0 | 0 | 36 | 0 | 0 | 0
CCN(CC)c1ccc(/C=C(\C#N)c2ccccn2)cc1 | 0 | 0 | 0 | 0 | 0 | 0 | 0
CCOC(=O)c1c(NC(=O)c2c(-c3ccccc3)noc2C)sc(C)c1-c1ccccc1 | 0 | 0 | 0 | 0 | 0 | 0 | 0
